The source made the active and inactive calls.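 The calls were made as follows, unless noted: active = mean duplicate activation above the buffer control mean plus 5 SD of those controls; inactive = the rest.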

Potassium voltage-gated channel subfamily KQT member 1 (Homo sapiens), sequence (P51787 whole entry, looked up): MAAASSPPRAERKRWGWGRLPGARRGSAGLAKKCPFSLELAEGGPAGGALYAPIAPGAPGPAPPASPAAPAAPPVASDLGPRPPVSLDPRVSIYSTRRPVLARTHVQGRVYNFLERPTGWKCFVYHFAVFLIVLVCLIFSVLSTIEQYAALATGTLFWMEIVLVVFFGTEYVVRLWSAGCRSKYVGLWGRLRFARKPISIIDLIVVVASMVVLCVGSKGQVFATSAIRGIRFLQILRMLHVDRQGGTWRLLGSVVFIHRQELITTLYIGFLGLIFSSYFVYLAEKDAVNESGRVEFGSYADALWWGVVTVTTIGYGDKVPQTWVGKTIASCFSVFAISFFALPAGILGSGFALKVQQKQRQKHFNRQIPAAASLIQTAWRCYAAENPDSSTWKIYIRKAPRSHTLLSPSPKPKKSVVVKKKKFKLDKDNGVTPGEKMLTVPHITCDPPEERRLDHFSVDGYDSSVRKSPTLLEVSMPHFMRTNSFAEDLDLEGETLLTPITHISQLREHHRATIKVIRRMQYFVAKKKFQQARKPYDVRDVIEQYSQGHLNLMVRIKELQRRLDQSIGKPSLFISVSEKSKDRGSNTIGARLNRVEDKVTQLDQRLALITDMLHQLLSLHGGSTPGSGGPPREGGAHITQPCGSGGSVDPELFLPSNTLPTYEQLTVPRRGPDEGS

The first test deals with Potassium voltage-gated channel subfamily KQT member 1 (Homo sapiens) (UniProt P51787). Description: KCNQ1 activators by electrophysiology – IonWorks patch clamp, KCNQ1-CHO cells, orthogonal assay for KCNQ1 potentiator project, confirmation (AID 493184;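 active = current rise at least 3 SD above the untreated control mean in each of two repeat wells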). Conditions: automated patch clamp current, at 10 µM. A digest of the protocol:
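Material: KCNQ1-expressing CHO cells; doses: 10 µM final, single point; probe or stimulus: voltage step from -90 mV holding to +40 mV, 2,000 ms; signal: automated voltage clamp, amphotericin B perforated patch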
On the technique in general: The patch-clamp technique gives a direct electrical read-out from membranes.
Take `C=CS(=O)(=O)c1sc(Cl)c(N2CCOCC2)c1[N+](=O)[O-]`: the outcome was inactive.

With `CC1Oc2ccccc2N(CC(=O)N2CCCCCC2)C1=O` (centres undefined), the outcome was inactive.

With `Cc1onc(-c2ccccc2)c1C(=O)NC(=S)Nc1sc2c(c1C#N)CCCC2`, the outcome was inactive.

As for `O=C(NC(=S)Nc1cc(C(F)(F)F)ccc1N1CCOCC1)c1sc2ccccc2c1Cl`, the result was inactive.

For `Cc1cccc(NC(=O)C2CCCN2S(=O)(=O)c2ccc(Cl)cc2)n1` (centres undefined), the result was inactive.

As for `COc1ccc(C(=O)N=C2CCC(C#N)=C3c4cc(OC)c(OC)cc4CCN23)cc1`, the outcome was inactive.

Turning to `CCOC(=O)c1c(C)cccc1OCC(N)=O`, the result was inactive.

`CC(C)CC(=O)Nc1nnc(SCC(=O)NCc2ccco2)s1`: the result was inactive.

As for `COc1cccc(C2C3=C(N=c4s/c(=C\c5ccc(OCC(=O)O)cc5)c(=O)n42)c2ccccc2CC3)c1` (centres undefined), the result was inactive.

For `CCCOc1ccc(C(=O)NNC(=S)NC(=O)CC)cc1`, the result was inactive.

The target of another test is Potassium voltage-gated channel subfamily E member 1 (Homo sapiens) + Potassium voltage-gated channel subfamily KQT member 1 (Homo sapiens) (UniProt P15382+P51787). Kind of test: KCNQ1-E1 channel activation – thallium flux, CHO-K1 KCNQ1/E1 cells, selectivity assay for KCNQ1 potentiator project, confirmation (AID 493186). Conditions: FluxOR thallium flux, at 10 µM. A digest of the protocol: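 Test system: CHO-K1 cells with KCNQ1/E1. Times: 90-min dye loading then 20-min compound exposure, both at room temperature. Measured by: kinetic FluxOR thallium-flux fluorescence, 10 s baseline plus 110 s after stimulus. Repeats: duplicate wells per compound.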
Potassium voltage-gated channel subfamily E member 1 (Homo sapiens) + Potassium voltage-gated channel subfamily KQT member 1 (Homo sapiens), sequence (P51787 whole entry, looked up): as the sequence (P51787 whole entry, looked up) above
As to `CC(=O)Nc1ccc(/C=N/NC(=O)c2cccc(S(=O)(=O)N3CCOCC3)c2)cc1`, the result was inactive.

With `Cc1ccc2cc(/C=N/NC(=O)CN3CCCCC3)c(Cl)nc2c1`, the outcome was inactive.

In the case of `COc1cc2c(cc1NC(=O)CSc1nnc(COc3ccc(Cl)cc3)n1C)oc1ccccc12`, the outcome was inactive.

Turning to `Cc1ccc(OCCn2c(=S)[nH]c3ccccc32)c(C(C)C)c1`, the outcome was inactive.

As to `CN(CC(=O)NCc1ccccc1Cl)CC(=O)Nc1cccc(F)c1`, the outcome was inactive.

For `COc1cccc(NC(=S)N/N=C2/CCCCc3ccccc32)c1`, the result was inactive.

Regarding `Cc1ccsc1/C=N\NC(=O)c1n[nH]c2c1CCC2`, the result was inactive.

For `CCn1c2ccccc2c2cc(CC(N)=O)ccc21`, the outcome was inactive.

As for `Cc1ccc(C2C(C#N)=C(N)OC3=C2C(=O)CC(C)(C)C3)s1` (centres undefined), the result was inactive.

For `O=C(CNC(=S)NC(=O)c1ccc(Br)o1)c1ccccc1`, the result was inactive.

Take `Cc1cccc(C(=O)NC(=S)NNC(=O)COc2c(C)cccc2C)c1`: the result was inactive.

Regarding `CCCn1c(=O)c(C(=O)NNC(=O)c2ccc(Cl)cc2Cl)c(O)c2ccccc21`, the outcome was inactive.

With `Cc1[nH]c(=S)c(C#N)c(C)c1Cc1ccc(Cl)cc1Cl`, the outcome was inactive.

In the case of `CCCCS(=O)(=O)/C=C\C=C/S(=O)(=O)CCCC`, the outcome was inactive.

Take `O=C(Nc1nnc(-c2ccccc2)o1)c1cc(Cl)sc1Cl`: the outcome was inactive.

Regarding `O=C(CNc1ccc(Br)cc1)NNC1=NCCC1`, the result was inactive.

Take `Cc1ccc(C)c(NC(=S)NNC(=O)c2csc3c2CCCC3)c1`: the result was inactive.

`Cc1ccc(NC(=O)Nc2ccc3c(c2)CCC3)cc1`: the outcome was inactive.

Consider `Cc1nnnn1/C(=C\c1ccccc1)C(=O)OCC(=O)Nc1ccc(Cl)cc1F`, for which the outcome was inactive.

With `Cn1cc(C(=O)N/N=C/c2ccc([N+](=O)[O-])cc2)c2ccccc21`, the outcome was inactive.

As for `Cc1cccc(OCc2n[nH]c(=S)n2C2CCCCC2)c1`, the result was inactive.

As to `CC(=O)Nc1ccc(NC(=O)CSC2=NS(=O)(=O)c3cc(Cl)ccc3N2)cc1`, the result was inactive.

Turning to `COc1ccc(C(=O)/C=C/C(=O)N(CC(=O)NC2CCCCC2)Cc2ccccc2)c(O)c1`, the outcome was inactive.

Take `Cc1ccccc1CS(=O)(=O)c1nnc([C@H](Cc2ccccc2)NC(=O)OC(C)(C)C)o1`: the outcome was inactive.

On to `O=C(NC(=S)NCCC1=CCCCC1)c1ccccc1Br`, for which the result was inactive.

`O=C(NC(=S)Nc1cccc(Cl)c1)c1cncc(Br)c1`: the result was inactive.

`CC1=NOC(=O)/C1=C\c1ccc(-c2ccc(Br)cc2)o1`: the result was inactive.

Regarding `C/C(=N\Nc1nc2ccccc2s1)c1ccc(Br)s1`, the outcome was inactive.

`CN1CCN(c2ccc(S(=O)(=O)N3CCCCC3)cc2NC(=O)COc2cccc(Cl)c2)CC1`: the outcome was inactive.

Turning to `C=CS(=O)(=O)c1sc(Cl)c(N2CCOCC2)c1[N+](=O)[O-]`, the result was inactive.

As for `CC1Oc2ccccc2N(CC(=O)N2CCCCCC2)C1=O` (centres undefined), the result was inactive.

In the case of `Cc1onc(-c2ccccc2)c1C(=O)NC(=S)Nc1sc2c(c1C#N)CCCC2`, the outcome was inactive.

Turning to `O=C(NC(=S)Nc1cc(C(F)(F)F)ccc1N1CCOCC1)c1sc2ccccc2c1Cl`, the result was inactive.

With `Cc1cccc(NC(=O)C2CCCN2S(=O)(=O)c2ccc(Cl)cc2)n1` (centres undefined), the result was inactive.

On to `COc1ccc(C(=O)N=C2CCC(C#N)=C3c4cc(OC)c(OC)cc4CCN23)cc1`, for which the result was inactive.

For the compound `CCOC(=O)c1c(C)cccc1OCC(N)=O`, the outcome was inactive.

`CC(C)CC(=O)Nc1nnc(SCC(=O)NCc2ccco2)s1`: the outcome was inactive.

Turning to `COc1cccc(C2C3=C(N=c4s/c(=C\c5ccc(OCC(=O)O)cc5)c(=O)n42)c2ccccc2CC3)c1` (centres undefined), the result was inactive.

In the case of `CCCOc1ccc(C(=O)NNC(=S)NC(=O)CC)cc1`, the outcome was inactive.
